The results in this text go back to ChEMBL document CHEMBL1150593, “Biologically active polyketide metabolites from an undetermined fungicolous hyphomycete resembling Cladosporium” (2002).

One test relates to Fusarium verticillioides. Briefly: Antimicrobial activity against Fusarium verticillioides NRRL 25457 at 250 ug/disk by standard agar diffusion assay. It counts as functional, organism-based. A general note: A growth-free zone around the sample is the usual read-out of agar diffusion tests.
The test system of a further test is Bacillus subtilis. The test is described as follows: Antimicrobial activity against Bacillus subtilis ATCC 6051 at 200 ug/disk by standard agar diffusion assay. It counts as functional. Particulars: read-out: IZ. Summed up:
(§1)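 Agar diffusion (disk) assay with 200 µg of compound applied per disk against the bacterial strain. The same panel at this loading also included Candida albicans ATCC 90029. Read-out was the zone of growth inhibition, recorded in mm.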

In another test the test system is Aspergillus flavus. The test is described as follows: Antimicrobial activity against Aspergillus flavus NRRL 6541 at 250 ug/disk by standard agar diffusion assay. The test is classed as functional, organism-based.
Another test deals with Staphylococcus aureus. Briefly: Antimicrobial activity against Staphylococcus aureus ATCC 29213 at 200 ug/disk by standard agar diffusion assay. The test is classed as functional. Particulars: read-out: IZ. Summed up:
as §1

Each structure is given as a SMILES string. The source made the active and inactive calls. No cut-off for these calls is given here.

Consider `O=Cc1c(O)cccc1CCC(=O)O`, for which the outcome in the test with Fusarium verticillioides and in the test on Aspergillus flavus was inactive. Moreover, in the test with Bacillus subtilis, the zone of inhibition at 200 µg/disc amounted to 22 mm.

On to `CC(O)C(O)CC1OC(=O)c2c(O)cccc21` (centres undefined), for which the outcome with Fusarium verticillioides and in the test with Aspergillus flavus was inactive.

For the compound `CC1(O)C(=O)C=Cc2c1ccc(O)c2CO` (centres undefined), the outcome in the test with Fusarium verticillioides and in the test on Aspergillus flavus was inactive.

As for `CC(O)C(O)CC1OCc2c(O)cccc21` (mixture of isomers; 7a), the outcome in the test on Fusarium verticillioides and in the test on Aspergillus flavus was inactive.

In the case of `CC(O)C(O)CC1OCc2c(O)cccc21` (mixture of isomers; 7b), the result with Fusarium verticillioides and in the test on Aspergillus flavus was inactive.

With `O=C(O)CC1OCc2c(O)cccc21` (racemic), the result with Fusarium verticillioides and with Aspergillus flavus was inactive. For the same compound, the zone of inhibition at 200 µg/disc with Bacillus subtilis turned out to be 8 mm.

Consider `O=C(O)CC1OC(=O)c2c(O)cccc21` (racemic), for which the result in the test with Fusarium verticillioides and in the test with Aspergillus flavus was inactive.

For the compound `COc1cc(O)c2c(c1)C(=O)[C@H]1C[C@](C)(O)[C@H](O)C[C@@H]1[C@H]2O` (relative stereo), the outcome in the test with Fusarium verticillioides and in the test with Aspergillus flavus was inactive.

For `COc1cc(O)c2c(c1)C(=O)C1=C(C2=O)[C@H](O)[C@@H](O)[C@@](C)(O)[C@@H]1O` [ALTERSOLANOL A], the zone of inhibition at 200 µg/disc in the test with Staphylococcus aureus was determined as 31 mm; with Bacillus subtilis it was 33 mm. Also, the outcome with Fusarium verticillioides and in the test with Aspergillus flavus was inactive.

As for `C[C@H]1O[C@@H]2O[C@H]1C=Cc1cccc(O)c12` [CLADOACETAL A], the zone of inhibition at 200 µg/disc with Staphylococcus aureus is 13 mm. Besides, the outcome in the test with Fusarium verticillioides and with Aspergillus flavus was inactive.

For the compound `COc1cc(O)c2c(c1)C(=O)c1cc(C)c(O)cc1C2=O` [MACROSPORIN], the zone of inhibition at 200 µg/disc with Staphylococcus aureus amounted to 20 mm; in the test on Bacillus subtilis it was 23 mm. Also, the outcome in the test with Fusarium verticillioides and in the test with Aspergillus flavus was inactive.
